Results published in ChEMBL document CHEMBL1130142, “(S)-spiro[(1,3-diazacyclopent-1-ene)-5,2'-(7'-methyl-1',2',3',4'- tetrahydronaphthalene)]: resolution, stereospecific synthesis, and preliminary pharmacological characterization as a partial alpha-adrenergic agonist” (J Med Chem, 1997).

Experiments:
Canis familiaris [1] = species: Canis familiaris; assay: Effective Concentration compound in isolated canine femoral artery; type: functional; conditions: Canis lupus familiaris
Summary of the method: (§1)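 Isolated canine blood vessels (saphenous vein without endothelium; femoral artery) exposed to increasing agonist concentrations; contractile responses measured.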

Canis familiaris [2] = species: Canis familiaris; assay: Effective concentration of compound in isolated canine saphenous vein; type: functional; conditions: Canis lupus familiaris; summary of the method: as §1
Rattus norvegicus [3] = assay: Concentration which increases the arterial blood pressure by 20 mmHg in the pithed rat in vivo by intravenous administration; type: functional, Artery
Rattus norvegicus [4] = species: Rattus norvegicus; assay: The maximal pressure response caused by the compound in pithed rat; type: functional
Canis familiaris [5] = species: Canis familiaris; assay: Maximum contractile response expressed as percentage (mean) of the maximal contraction to KCl (100 mM) in the isolated femoral artery
Canis familiaris [6] = species: Canis familiaris; assay: Maximum contractile response expressed as percentage (mean) of the maximal contraction to KCl (100 mM) in the isolated saphenous vein
Canis familiaris [7] = species: Canis familiaris; assay: Maximum contractile response expressed as percentage (mean) of the maximal contraction to KCl (100 mM) in the isolated femoral artery; remark: listed apart in the source
Canis familiaris [8] = species: Canis familiaris; assay: Maximum contractile response expressed as percentage (mean) of the maximal contraction to KCl (100 mM) in the isolated saphenous vein; remark: listed apart in the source
[9] = C20 ratio was determined in the presence or absence of 0.1 mg of prazosin for the compound which are indicative of the contribution of alpha-1 adnergic mechanisms to the pressor response; type: functional
Summary of the method: (§2)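 Pithed rats received test compound as cumulative iv doses, and mean arterial pressure was recorded. C20 is the iv dose (µg/kg) that raises arterial pressure by 20 mmHg (mean ± SEM, n = 5). The same cumulative doses were repeated 10 min after iv prazosin 100 µg/kg or iv yohimbine 1 mg/kg. The ratio is C20 without antagonist over C20 with antagonist.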

[10] = C20 ratio was determined in the presence or absence of 1 mg of yohimbine for the compound which are indicative of the contribution of alpha-2 adnergic mechanisms to the pressor response; type: functional; summary of the method: as §2

Compound | EC50 (Canis familiaris [1]) | EC50 (Canis familiaris [2]) | C20 (Rattus norvegicus [3]) | Max (Rattus norvegicus [4]) | Emax (Canis familiaris [5]) | Emax (Canis familiaris [6]) | Emax (Canis familiaris [7]) | Emax (Canis familiaris [8]) | Ratio [9] | Ratio [10]
Cc1ccc2c(c1)C[C@@]1(CC2)CN=CN1 | > 3000 nM | 220 nM | 5.8 µg/kg | 106 mmHg | 15.8 | 78.3 | – | – | – | –
Cc1ccc2c(c1)CC1(CC2)CN=CN1 (stereo unspecified) | > 3000 nM | 360 nM | 6.7 µg/kg | 112 mmHg | – | – | 7.7 | 68.5 | – | –
Cc1ccc2c(c1)C[C@]1(CC2)CN=CN1 | > 3000 nM | 2800 nM | 44.8 µg/kg | 109 mmHg | – | – | 8.4 | 39.4 | – | –
FC(F)(F)c1ccc(Cl)c(NC2=NCCN2)c1 | 10900 nM | 2020 nM | 8.6 µg/kg | 129 mmHg | – | – | 19.7 | 54.4 | 16 | 1.8
